Activity calls are given as the source filed them. The calls are words filed in the database; no cut-off is given here.
Assays:
[1] = Inhibition of pig elastase; parameters: species or system Sus scrofa
Method in brief: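 Porcine pancreatic elastase, 75 µg/mL stock in Tris-HCl pH 8.0. Enzyme was preincubated with test sample (5% DMSO final) at 30 °C for 20 min. Then N-succinyl-Ala-Ala-Ala-p-nitroanilide was added at 1.5 mM final (Km). Absorbance increase at 405 nm was read every 5 min for 30 min. Dilution series in DMSO ran from 1 mM to 100 pM, in triplicate, with PMSF as positive control.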

[2] = Inhibition of bovine alpha chymotrypsin; parameters: species or system Bos taurus
Method in brief: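 Bovine pancreatic alpha-chymotrypsin, 1 mg/mL stock in 50 mM Tris-HCl/100 mM NaCl/1 mM CaCl2, pH 7.8. Enzyme was preincubated with test sample in DMSO at 37 °C for 10 min. Then N-succinyl-Gly-Gly-Phe-p-nitroanilide was added at 0.75 mM final (≈Km). Absorbance rise at 405 nm was read every 5 min for 30 min. Samples were log/2 dilutions from 1 mM to 100 pM stocks, in triplicate, with PMSF as positive control.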

[3] = species on record: Sus scrofa; assay: Inhibition of pig trypsin up to 30 uM
Method in brief: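 Porcine pancreatic trypsin was run as the chymotrypsin assay: 50 mM Tris-HCl/100 mM NaCl/1 mM CaCl2, pH 7.8, with 10 min preincubation with sample in DMSO at 37 °C. Nα-benzoyl-DL-arginine-4-nitroanilide was the substrate. Absorbance at 405 nm was followed every 5 min for 30 min. Tests were done in triplicate, with PMSF as positive control.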

| Compound | IC50 [1] [nM] | IC50 [2] [nM] | Activity [3] |
| --- | --- | --- | --- |
| C/C=C1\NC(=O)[C@@H](NC(=O)[C@H](CCc2ccc(O)cc2)NC(=O)[C@H](C)NC(=O)[C@H](O)CO)[C@@H](C)OC(=O)[C@H](C(C)C)NC(=O)[C@H](Cc2ccc(O)cc2)N(C)C(=O)[C@H](Cc2ccccc2)N2C(=O)[C@H](CC[C@H]2O)NC1=O [LYNGBYASTATIN 5] | 3.2 | 2800 | inactive |
| C/C=C1\NC(=O)[C@@H](NC(=O)[C@H](CCc2ccc(O)cc2)NC(=O)[C@H](C)NC(=O)[C@H](O)COS(=O)(=O)O)[C@@H](C)OC(=O)[C@H](C(C)C)NC(=O)[C@H](Cc2ccc(O)cc2)N(C)C(=O)[C@H](Cc2ccccc2)N2C(=O)[C@H](CC[C@H]2OC)NC1=O [LYNGBYASTATIN 6] | 3.3 | 2500 | inactive |
| C/C=C1\NC(=O)[C@@H](NC(=O)[C@H](CCC(N)=O)NC(=O)CCCCC)[C@@H](C)OC(=O)[C@H](C(C)C)NC(=O)[C@H](Cc2ccc(O)cc2)N(C)C(=O)[C@H](Cc2ccccc2)N2C(=O)[C@H](CC[C@H]2O)NC1=O [LYNGBYASTATIN 7] | – | – | inactive |
| C/C=C1\NC(=O)[C@@H](NC(=O)[C@H](CCC(N)=O)NC(=O)CCC)[C@@H](C)OC(=O)[C@H](C(C)C)NC(=O)[C@H](Cc2ccc(O)cc2)N(C)C(=O)[C@H](Cc2ccccc2)N2C(=O)[C@H](CC[C@H]2O)NC1=O [SOMAMIDE B] | 9.5 | 4200 | inactive |
